The target in assay [1] is T1, Melanocortin receptor 4 (Homo sapiens, UniProt P32245). The assay can be described thus: Inhibition against human melanocortin-4 (MC4) receptor. The method, boiled down:
(§1)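 BHK570 cells stably transfected with MC4 cDNA, with clones selected in G418/MTX medium. Membranes were homogenised in 20 mM Hepes pH 7.1, 5 mM MgCl2 and bacitracin. 10 μg membranes were incubated with 80 pM 125-labelled NDP-α-MSH and varying test concentrations in 25 mM HEPES pH 7.0 buffer (CaCl2, MgSO4, EGTA, tween 20, 0.1% HSA) for 2 h at 25 °C. Samples were filtered and washed with ice-cold saline, then counted; IC50 was determined.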

Assay [2] deals with T2, Growth hormone secretagogue receptor type 1 (Homo sapiens, UniProt Q92847). Put plainly: Inhibition against human growth hormone secretagogue (GHS) receptor. Put shortly:
(§2)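 Competition binding assay with ghrelin as tracer, run as previously described. IC50 values were derived from tracer displacement.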

For assay [3], the target named is T1, Melanocortin receptor 4. The assay can be described thus: Inhibition against human melanocortin-4 (MC4) receptor; No binding detected. Put shortly:
as §1

Assay [4] concerns the target 5-hydroxytryptamine receptor 6 (Homo sapiens, UniProt P50406). Put plainly: Inhibition against human 5-hydroxytryptamine 6 receptor.
In assay [5] the target is T3, Type-1 angiotensin II receptor (Homo sapiens, UniProt P30556).
T3 sequence (P30556 whole entry): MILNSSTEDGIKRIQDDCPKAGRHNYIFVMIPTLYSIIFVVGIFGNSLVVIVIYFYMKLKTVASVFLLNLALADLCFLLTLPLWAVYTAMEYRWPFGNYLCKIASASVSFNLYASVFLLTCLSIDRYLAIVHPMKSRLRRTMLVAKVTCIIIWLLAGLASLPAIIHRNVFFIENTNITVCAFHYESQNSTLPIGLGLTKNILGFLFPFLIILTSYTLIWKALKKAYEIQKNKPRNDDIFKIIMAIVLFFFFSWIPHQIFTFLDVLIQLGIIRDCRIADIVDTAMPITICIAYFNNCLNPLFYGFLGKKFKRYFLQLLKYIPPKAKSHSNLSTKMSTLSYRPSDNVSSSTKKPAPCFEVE
The assay can be described thus: Inhibition against human angiotensin II receptor, type 1 (AG2-R). Put shortly: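 Competition binding assay with saralasin as tracer, run externally by a contract lab following a published method. IC50 values were derived from tracer displacement.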

In assay [6] the target is Growth hormone secretagogue receptor type 1 (Sus scrofa, UniProt Q95254). The assay can be described thus: Inhibition against pig growth hormone secretagogue (GHS) receptor.
Assay [7] deals with T2, Growth hormone secretagogue receptor type 1. Put plainly: Inhibition against human growth hormone secretagogue (GHS) receptor; No binding detected. The method, boiled down:
as §2

Molecules are shown by their SMILES.

T1 sequence (P32245 whole entry): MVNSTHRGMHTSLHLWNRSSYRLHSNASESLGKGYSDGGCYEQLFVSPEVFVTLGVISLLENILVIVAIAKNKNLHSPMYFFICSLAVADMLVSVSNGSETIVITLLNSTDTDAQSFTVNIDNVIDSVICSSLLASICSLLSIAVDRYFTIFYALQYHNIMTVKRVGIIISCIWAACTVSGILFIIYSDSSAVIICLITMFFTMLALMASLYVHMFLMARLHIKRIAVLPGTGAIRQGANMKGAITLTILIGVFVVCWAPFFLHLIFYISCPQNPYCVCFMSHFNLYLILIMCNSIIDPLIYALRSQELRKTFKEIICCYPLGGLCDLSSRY
T2 sequence (Q92847 whole entry): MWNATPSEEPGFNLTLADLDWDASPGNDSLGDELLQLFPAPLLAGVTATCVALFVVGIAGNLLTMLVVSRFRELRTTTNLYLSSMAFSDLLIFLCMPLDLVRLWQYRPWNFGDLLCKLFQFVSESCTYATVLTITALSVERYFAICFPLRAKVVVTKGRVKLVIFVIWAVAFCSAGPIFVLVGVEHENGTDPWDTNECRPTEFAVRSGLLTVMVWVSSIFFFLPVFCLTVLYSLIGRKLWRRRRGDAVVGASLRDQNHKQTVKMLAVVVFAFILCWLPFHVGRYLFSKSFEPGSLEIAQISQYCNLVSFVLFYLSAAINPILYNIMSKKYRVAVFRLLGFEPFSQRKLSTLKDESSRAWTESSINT
Sequence of 5-hydroxytryptamine receptor 6 (P50406 whole entry): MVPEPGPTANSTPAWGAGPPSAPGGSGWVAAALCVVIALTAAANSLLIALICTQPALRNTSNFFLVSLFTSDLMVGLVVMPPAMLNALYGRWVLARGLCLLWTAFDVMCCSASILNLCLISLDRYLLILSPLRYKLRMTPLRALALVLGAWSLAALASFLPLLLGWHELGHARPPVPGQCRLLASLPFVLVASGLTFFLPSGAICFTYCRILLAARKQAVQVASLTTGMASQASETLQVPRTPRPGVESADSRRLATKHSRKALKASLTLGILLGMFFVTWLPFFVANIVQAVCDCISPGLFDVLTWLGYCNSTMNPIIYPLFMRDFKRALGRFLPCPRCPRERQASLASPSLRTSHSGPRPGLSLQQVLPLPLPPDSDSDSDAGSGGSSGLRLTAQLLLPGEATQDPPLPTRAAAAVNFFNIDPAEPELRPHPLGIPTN
Sequence of Growth hormone secretagogue receptor type 1 (Sus scrofa, UniProt Q95254) (Q95254 whole entry): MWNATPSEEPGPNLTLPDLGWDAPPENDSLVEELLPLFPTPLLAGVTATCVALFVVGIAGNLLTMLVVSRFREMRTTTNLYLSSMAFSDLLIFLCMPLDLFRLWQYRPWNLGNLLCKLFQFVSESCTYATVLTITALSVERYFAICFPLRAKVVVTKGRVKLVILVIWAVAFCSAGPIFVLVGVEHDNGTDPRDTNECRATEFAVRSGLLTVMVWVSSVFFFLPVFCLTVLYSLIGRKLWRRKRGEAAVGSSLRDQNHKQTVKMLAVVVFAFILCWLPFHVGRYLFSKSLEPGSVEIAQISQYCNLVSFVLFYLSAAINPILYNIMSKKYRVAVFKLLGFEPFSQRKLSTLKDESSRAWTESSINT

As for `CS(=O)(=O)N1CC2(CCN(C(=O)[C@@H](Cc3ccc(Cl)cc3)NC(=O)C3Cc4ccccc4CN3)CC2)c2ccccc21` (some centres undefined), the half-inhibitory concentration (IC50) against Melanocortin receptor 4 [1] came out at 100 nM; in assay [2], 190 nM.
`Cc1ccc2[nH]c(-c3ccc(Br)cc3)c(CCCCCNC3CCCCC3)c2c1` had an IC50 against Melanocortin receptor 4 [1] of 612 nM.
Regarding `CC(C)(N)C(=O)N[C@H](COCc1ccccc1)C(=O)N1CCC2(CC1)CN(S(C)(=O)=O)c1ccccc12` [IBUTAMOREN], the IC50 result on Melanocortin receptor 4 [3] is on record as “Not Active”.
As to `CN(C)CCCc1c(-c2cccc(Br)c2)[nH]c2ccccc12`, the 50% inhibitory concentration (IC50) in assay [4] is 0.7 nM.
For the molecule `CC(C)(N)CC(=O)N[C@@H]1CCc2ccccc2N(Cc2ccc(-c3ccccc3-c3nnn[nH]3)cc2)C1=O`, the half-maximal inhibitory concentration (IC50) amounted to 3.6 µM in assay [5], 63 nM in assay [6] and 2800 nM in assay [2].
As to `CCCCc1nc(Cl)c(CO)n1Cc1ccc(-c2ccccc2-c2nnn[nH]2)cc1` [LOSARTAN], the IC50 entry in assay [7] is given as “Not Active”.

The values above are taken from ChEMBL document CHEMBL1137085, “Recognition of privileged structures by G-protein coupled receptors” (J Med Chem, 2004).
